Calls of active or inactive are those of the source. The calls are words filed in the database; no cut-off is given here.
Columns and labels:
BT-549 = assay: Growth inhibition of human BT549 cells after 48 hrs by SRB assay; format: functional
Summary of the method: (§1)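 Run at NCI in the 60-human-tumor-cell-line anticancer screen. Each compound was tested at a minimum of five concentrations at 10-fold dilutions.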

UACC-62 = assay: Growth inhibition of human UACC62 cells after 48 hrs by SRB assay; format: functional; conditions: UACC-62, 48 h
Summary of the method: (§2)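 NCI 60 human tumour cell line in vitro anticancer screen, run at NCI. Compound tested at a minimum of five concentrations in 10-fold dilutions per cell line.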

HOP-62 = assay: Growth inhibition of human HOP62 cells after 48 hrs by SRB assay; format: functional; conditions: HOP-62, 48 h; summary of the method: as §1
NCI-H460 = assay: Growth inhibition of human NCI-H460 cells after 48 hrs by SRB assay; format: functional; conditions: NCI-H460, 48 h; summary of the method: as §2
MDA-MB-231 = assay: Growth inhibition of human MDA-MB-231 cells after 48 hrs by SRB assay; format: functional; conditions: MDA-MB-231, 48 h; summary of the method: as §2
HCT-15 = assay: Growth inhibition of human HCT15 cells after 48 hrs by SRB assay; format: functional; conditions: HCT-15, 48 h; summary of the method: as §1
T47D = assay: Growth inhibition of human T47D cells after 48 hrs by SRB assay; format: functional; summary of the method: as §2
COLO 205 = assay: Growth inhibition of human COLO205 cells after 48 hrs by SRB assay; format: functional; conditions: COLO 205, 48 h; summary of the method: as §2
NCI-H23 = assay: Growth inhibition of human NCIH23 cells after 48 hrs by SRB assay; format: functional; conditions: NCI-H23, 48 h; summary of the method: as §2
OVCAR-5 = assay: Growth inhibition of human OVACAR5 cells after 48 hrs by SRB assay; format: functional; conditions: OVCAR-5, 48 h; summary of the method: as §1
K562 = assay: Growth inhibition of human K562 cells after 48 hrs by SRB assay; format: functional; conditions: K562, 48 h; summary of the method: as §2
OVCAR-8 = assay: Growth inhibition of human OVACAR8 cells after 48 hrs by SRB assay; format: functional; conditions: OVCAR-8, 48 h; summary of the method: as §1
NCI/ADR-RES = assay: Growth inhibition of human NCI/ADR-RES cells after 48 hrs by SRB assay; format: functional; summary of the method: as §2
IGROV-1 = assay: Growth inhibition of human IGROV1 cells after 48 hrs by SRB assay; format: functional; conditions: IGROV-1, 48 h, read-out: Log LC50 (the source's name) (converted); summary of the method: as §1
NCI-H522 = assay: Growth inhibition of human NCI-H522 cells after 48 hrs by SRB assay; format: functional; conditions: NCI-H522, 48 h; summary of the method: as §2
[1] = Growth inhibition of human […] cells after 48 hrs by SRB assay; format: functional; summary of the method: as §1
MDA-MB235 = assay: (§3) Growth inhibition of human […] cells after 48 hrs by SRB assay; format: functional; summary of the method: as §1
[2] = as §3; format: functional; summary of the method: as §1
CAKI-1 = assay: Growth inhibition of human CAKI1 cells after 48 hrs by SRB assay; format: functional; conditions: CAKI-1, 48 h; summary of the method: as §1
SNB-19 = assay: Growth inhibition of human SNB19 cells after 48 hrs by SRB assay; format: functional; conditions: SNB-19, 48 h; summary of the method: as §1
SF-268 = assay: Growth inhibition of human SF268 cells after 48 hrs by SRB assay; format: functional; conditions: SF-268, 48 h; summary of the method: as §1
KM12 = assay: Growth inhibition of human KM12 cells after 48 hrs by SRB assay; format: functional; conditions: KM12, 48 h; summary of the method: as §1
[3] = Growth inhibition of human OVACAR3 cells after 48 hrs by SRB assay; format: functional; conditions: OVACAR3, 48 h; summary of the method: as §1
A549 = assay: Growth inhibition of human A549 cells after 48 hrs by SRB assay; format: functional; conditions: A549, 48 h; summary of the method: as §1
SNB-75 = assay: Growth inhibition of human SNB75 cells after 48 hrs by SRB assay; format: functional; summary of the method: as §2
MCF7 = assay: Growth inhibition of human MCF7 cells after 48 hrs by SRB assay; format: functional; conditions: MCF7, 48 h; summary of the method: as §1
M14 = assay: Growth inhibition of human M14 cells after 48 hrs by SRB assay; format: functional; summary of the method: as §1
RPMI-8226 = assay: Growth inhibition of human RPMI8226 cells after 48 hrs by SRB assay; format: functional; conditions: RPMI-8226, 48 h; summary of the method: as §2
UACC-257 = assay: Growth inhibition of human UACC257 cells after 48 hrs by SRB assay; format: functional; conditions: UACC-257, 48 h; summary of the method: as §2
DU-145 = assay: Growth inhibition of human DU145 cells after 48 hrs by SRB assay; format: functional; summary of the method: as §1
Malme-3M = assay: Growth inhibition of human MALME-3M cells after 48 hrs by SRB assay; format: functional; summary of the method: as §2
RXF 393 = assay: Growth inhibition of human RFX393 cells after 48 hrs by SRB assay; format: functional; conditions: RXF 393, 48 h; summary of the method: as §1
Hs-578T = assay: Growth inhibition of human HS578T cells after 48 hrs by SRB assay; format: functional; summary of the method: as §2
SK-OV-3 = assay: Growth inhibition of human SK-OV3 cells after 48 hrs by SRB assay; format: functional; conditions: SK-OV-3, 48 h; summary of the method: as §1
[4] = Toxicity in brine shrimp after 24 hrs; format: organism-based; conditions: artemia, in vivo; read-out: LD50
SW480 = assay: Antiproliferative activity against human SW480 cells after 5 days by MTT assay; conditions: SW480, 120 h
EKVX = assay: Growth inhibition of human EKVX cells after 48 hrs by SRB assay; format: functional; summary of the method: as §2
CCRF-CEM = assay: Growth inhibition of human CCRF-CEM cells after 48 hrs by SRB assay; format: functional; summary of the method: as §2
[5] = read-out: Log LC50 (the source's name) (converted)

COC(=O)C1=CO[C@@H]2O[C@H]3/C(=C\c4ccc(O)cc4)C(=O)O[C@]34C=C[C@H]1[C@H]24 [PRISMATOMERIN]
Activity (BT-549): inactive
GI50 (BT-549; BT-549, 48 h): 151 nM
GI50 (UACC-62): 437 nM
CC50 (UACC-62; [5]): 575 nM
GI50 (HOP-62): 263 nM
CC50 (HOP-62; [5]): 2820 nM
TGI (HOP-62; read-out: Log TGI (converted)): 708 nM
GI50 (NCI-H460): 240 nM
CC50 (NCI-H460; [5]): > 100000 nM
GI50 (MDA-MB-231): 162 nM
CC50 (MDA-MB-231; [5]): 851 nM
GI50 (HCT-15): 162 nM
CC50 (HCT-15; [5]): 3800 nM
TGI (HCT-15; read-out: Log TGI (converted)): 575 nM
GI50 (T47D): 380 nM
CC50 (T47D; [5]): 3890 nM
GI50 (COLO 205): 537 nM
CC50 (COLO 205; [5]): > 100000 nM
GI50 (NCI-H23): 186 nM
CC50 (NCI-H23; [5]): 933 nM
GI50 (OVCAR-5): 257 nM
CC50 (OVCAR-5; [5]): 813 nM
TGI (OVCAR-5; read-out: Log TGI (converted)): 407 nM
GI50 (K562): < 10 nM
CC50 (K562; [5]): > 100000 nM
GI50 (OVCAR-8): 174 nM
CC50 (OVCAR-8; [5]): 2240 nM
TGI (OVCAR-8; read-out: Log TGI (converted)): 501 nM
GI50 (NCI/ADR-RES): 170 nM
CC50 (NCI/ADR-RES; [5]): 17400 nM
CC50 (IGROV-1): 851 nM
GI50 (NCI-H522): 186 nM
CC50 (NCI-H522; [5]): 1350 nM
GI50 [1]: 1950 nM
CC50 [1, 5]: 24500 nM
TGI ([1]; read-out: Log TGI (converted)): 5370 nM
Activity (MDA-MB235): inactive
GI50 [2]: 200 nM
GI50 (CAKI-1): 126 nM
CC50 (CAKI-1; [5]): 8710 nM
TGI (CAKI-1; read-out: Log TGI (converted)): 501 nM
GI50 (SNB-19): 347 nM
CC50 (SNB-19; [5]): 26900 nM
TGI (SNB-19; read-out: Log TGI (converted)): 110000 nM
GI50 (SF-268): 263 nM
CC50 (SF-268; [5]): 63100 nM
TGI (SF-268; read-out: Log TGI (converted)): 759 nM
GI50 (KM12): 302 nM
CC50 (KM12; [5]): > 100000 nM
TGI (KM12; read-out: Log TGI (converted)): 1510 nM
GI50 [3]: 490 nM
CC50 [3, 5]: 1700 nM
TGI ([3]; read-out: Log TGI (converted)): 562 nM
GI50 (A549): 295 nM
CC50 (A549; [5]): > 100000 nM
TGI (A549; read-out: Log TGI (converted)): 832 nM
Activity (SNB-75): inactive
CC50 (SNB-75; SNB-75, 48 h, read-out: Log LC50 (the source's name) (converted)): > 100000 nM
GI50 (MCF7): 120 nM
CC50 (MCF7; [5]): > 100000 nM
TGI (MCF7; read-out: Log TGI (converted)): 1000 nM
Activity (M14): inactive
GI50 (M14; M14, 48 h): 162 nM
GI50 (RPMI-8226): < 10 nM
CC50 (RPMI-8226; [5]): > 100000 nM
GI50 (UACC-257): 145 nM
CC50 (UACC-257; [5]): 10000 nM
Activity (DU-145): inactive
GI50 (DU-145; DU-145, 48 h): 115 nM
GI50 (Malme-3M): 135 nM
CC50 (Malme-3M; [5]): 4680 nM
GI50 (RXF 393): < 10 nM
CC50 (RXF 393; [5]): 661 nM
TGI (RXF 393; read-out: Log TGI (converted)): 162 nM
GI50 (Hs-578T): 257 nM
CC50 (Hs-578T; [5]): > 100000 nM
GI50 (SK-OV-3): 912 nM
CC50 (SK-OV-3; [5]): > 100000 nM
TGI (SK-OV-3; read-out: Log TGI (converted)): 3160 nM
LC50 at 24 h [4]: 195 nM
IC50 (SW480): 60 nM
GI50 (EKVX): 355 nM
CC50 (EKVX; [5]): 40700 nM
GI50 (CCRF-CEM): 38 nM
CC50 (CCRF-CEM; [5]): > 100000 nM

Source: ChEMBL document CHEMBL1141258, “Prismatomerin, a new iridoid from Prismatomeris tetrandra. Structure elucidation, determination of absolute configuration, and cytotoxicity” (J Nat Prod, 2007)
